High-throughput results deposited in PubChem by several laboratories.
Shown are actives, neighbours in structure and some others; about 3.4% of the full set was active somewhere.
TRPML3 ag = human mucolipin-3 channel agonism | Q8TDD5 | HEK293 TRPML3-YFP, Fluo-8 calcium fluorescence; 100% = the carbachol control signal | activation, % at 3 µM | 0.29% of 220,000 active | AID 1448;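 active = activation above its plate's cutoff, the mean activation of the plate's test wells plus 3 SD, cut at about 12% in these data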;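 also: 0% = DMSO only wells and 100% = carbachol wells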
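system = HEK293 cells stably carrying human TRPML3-YFP | doses = one concentration, 3 µM nominal, 0.3% DMSO | timing = dye loading 1 h 37 °C then 30 min ambient, 125 s read | detection = Fluo-8 calcium dye fluorescence, ex 470-495, em 515-575 nm | benchmarks = high control carbachol 87 µM, low control DMSO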
TAAR1 antag = human TAAR1 antagonism; Q96RJ0; CHO RD-HGA16 TAAR1, Fluo-8 calcium fluorescence, antagonist; inhibition, % at 3 µM; 1.5% of 360,000 active; AID 624466;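 active = inhibition above a per-plate cutoff, the mean inhibition of test compounds on that plate plus 3 SD, cut at about 49% in these data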;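 also: 0% = DMSO plus EC80 beta-PEA response and 100% = DMSO alone without agonist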
Target sequence (Q96RJ0 whole entry, looked up): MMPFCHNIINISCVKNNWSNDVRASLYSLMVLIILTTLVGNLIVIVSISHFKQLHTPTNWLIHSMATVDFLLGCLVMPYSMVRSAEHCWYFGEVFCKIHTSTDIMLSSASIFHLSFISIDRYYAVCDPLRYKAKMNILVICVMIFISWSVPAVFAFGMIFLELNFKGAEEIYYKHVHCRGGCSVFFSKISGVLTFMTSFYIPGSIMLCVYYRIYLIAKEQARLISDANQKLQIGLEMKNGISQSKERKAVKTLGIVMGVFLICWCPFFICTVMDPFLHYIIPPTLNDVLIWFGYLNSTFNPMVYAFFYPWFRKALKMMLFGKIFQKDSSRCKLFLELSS
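test system = CHO RD-HGA16 cells bearing hTAAR1 | replication = singlicate | controls = DMSO-only wells and EC80 β-PEA-stimulated wells | reagent = EC80 β-phenethylamine stimulus | read-out basis = percent inhibition of PEA-evoked calcium signal, max/basal emission ratio | schedule = seeding 17-24 h prior, 75-min 37 °C, 30-min RT dye loading | signal = kinetic Fluo-8 calcium fluorescence measurement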
TAAR1 ag = human TAAR1 agonism; Q96RJ0; CHO RD-HGA16 TAAR1, Fluo-8 calcium fluorescence; vehicle wells 0%, saturating PEA agonist 100%; activation, % at 3 µM; 0.99% of 360,000 active; AID 624467;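 active = activation above the mean activation of all test compounds in the run plus 3 SD, cut at about 38% in these data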
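Signal – calcium-sensitive Fluo-8 signal, excitation 470-495, emission 515-575 nm · System – RD-HGA16 (CHO) cells co-expressing Gα16 and hTAAR1 · Incubation – 17-24 h seeding, 75 min 37 °C dye, 30 min RT · Compound dosing – 3 µM single concentration · Repeats – no replicates (n 1)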
GPR7 antagonist = antagonists of human GPR7 (neuropeptides B/W receptor 1). 1.1% of 290,000 active. GPR7-expressing cells, fluorescence antagonist assay. AID 1861. inhibition, % at 4.4 µM; in the data active = inhibition above about 16%, passing the limit was not always enough;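 also: cells stimulated with the agonist NPW; 0% = agonist with vehicle and 100% = vehicle without agonist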
Target sequence (P48145 whole entry, looked up): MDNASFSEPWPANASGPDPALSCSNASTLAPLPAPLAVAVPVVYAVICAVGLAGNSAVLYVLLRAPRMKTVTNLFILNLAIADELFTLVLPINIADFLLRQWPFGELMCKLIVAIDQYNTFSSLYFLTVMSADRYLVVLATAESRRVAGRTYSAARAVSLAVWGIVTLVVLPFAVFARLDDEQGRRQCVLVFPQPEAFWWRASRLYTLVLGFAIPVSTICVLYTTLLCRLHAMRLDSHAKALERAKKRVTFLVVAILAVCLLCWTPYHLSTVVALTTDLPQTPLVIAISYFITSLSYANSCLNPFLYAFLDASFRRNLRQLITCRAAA
zfTRPN1 agonist = activates the zebrafish TRPN1 channel | 0.18% of 220,000 active | AID 1424 | HEK293 zebrafish TRPN1-YFP, Fluo-8 calcium fluorescence; 100% = response to 87 µM carbachol | activation, % at 3 µM;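 active = activation above its plate's cutoff, the mean activation of test wells on that plate plus 3 SD, cut at about 19% in these data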;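 also: 0% = DMSO alone and 100% = 87 µM carbachol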
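Assay system: Zebrafish TRPN1-YFP in HEK293 cells | Incubation: Dye loading 1 h at 37 °C, then 30 min room temperature | Measured by: Kinetic Fluo-8 fluorescence, ex 470-495, em 515-575 nm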
LANA-H2A inh = blocks KSHV LANA binding to histone H2A/H2B; 0.6% of 320,000 active; Q9QR71; inhibition, % (concentration not given with the values); cell-free LANA-H2A/H2B peptide, fluorescence polarization; in the data active = inhibition mostly above about 10%, no sharp cut-off; inactive = mostly below about 6.7%
Starred values were filed as active, the others as inactive; . = no result given; + = active, no number; ! = not active in a repeat.

SMILES | TRPML3 ag | TAAR1 antag | TAAR1 ag | GPR7 antagonist | zfTRPN1 agonist | LANA-H2A inh
COc1ccc(C(=O)C(=O)N2CCN(C(=O)c3ccccc3C(F)(F)F)CC2)cc1OC | . | -20 | 0 | . | . | .
O=C(NCCN1CCC(n2c(=O)[nH]c3cc(Cl)ccc32)CC1)c1ccc(F)cc1 | . | 11 | 5 | . | . | .
COC(=O)[C@]12C[C@H](CC(=O)N3CCSCC3)C(=O)N(CCC3=CCCCC3)C1=C[C@H](C(C)(C)C)O[C@@H]2C | . | -58 | -2 | . | . | .
COc1ccc(C(C#N)N2N=C(C)CC2c2ccccc2)cc1 (stereo not given) | . | 1 | -1 | -9 | . | -1
CN(C)c1ccc(NC(=O)CN2CCN(S(=O)(=O)c3cc(Cl)ccc3Cl)CC2)cc1 | 0 | 6 | 3 | -3 | 0 | -6
C=CCN(c1ccc(OC)cc1)S(=O)(=O)c1ccc(Cl)c(C(=O)OCC(=O)c2c(N)n(C)c(=O)n(C)c2=O)c1 | . | 22 | 1 | . | . | .
CC(=O)NCc1ccc(OCCCN2CCC(C(O)(c3ccccc3)c3ccccc3)CC2)cc1 | . | -1 | 8 | . | . | .
CC(=O)c1ccc(NC(=O)Nc2ccncc2)cc1 | 1 | 10 | 14 | -19 | 1 | -1
O=C1OC(c2ccccc2)=N/C1=C\C=C\c1ccccc1[N+](=O)[O-] | 1 | 5 | 5 | 11 | 2 | 12*
COC(=O)[C@@H](Cc1c[nH]c2ccccc12)NC(=O)CNC(=O)c1ccccc1OC | . | -6 | 1 | -13 | . | 5
CC1=NNC(=O)/C1=C\c1cn(-c2ccccc2)nc1-c1ccccc1 | 4 | 61* | 31 | 55* | 5 | 10
CN(c1ccc(NC(=O)Cc2cn(C)c3ccccc23)cc1)c1ccccn1 | . | 1 | -2 | . | . | .
Cc1ccc(C(=O)OCC(=O)NC(C)C2CC3CCC2C3)cc1N (stereo not given) | . | 8 | 5 | . | . | 4
COc1ccc(-c2n[nH]c(C)c2-c2ccc(Cl)cc2)c(O)c1OC | 0 | 54* | 19 | -13 | 1 | 4
Fc1ccc(-n2nnnc2-c2cnc(-c3cccs3)nc2C(F)(F)F)cc1 | 0 | 79* | 16 | -15 | 0 | 1
CCC(=O)NC(Nc1sc2c(c1C(=O)OC)CCCC2)(C(F)(F)F)C(F)(F)F | -1 | 64* | 40* | -3 | 0 | 4
Cc1ccccc1COC(=O)CCCC1=NS(=O)(=O)c2ccccc2N1 | . | 31 | 50* | 11 | . | 3
O=C(Cc1c[nH]c2ccccc12)Nc1ccc(Nc2cccnc2)cc1 | . | 16 | 4 | . | . | .
CC(C)(C)c1csc(NC(=O)C2COc3ccccc3O2)n1 (stereo not given) | . | 22 | -1 | -19 | . | 0
c1ccc(C2Nc3ccccc3Oc3ccccc32)cc1 (stereo not given) | -1 | 14 | 39* | -12 | -1 | 1
CC[C@@]1(C(=O)OC)N[C@H](CN(C)C(=O)Nc2ccc(F)cc2)[C@@H]2C(=O)N(Cc3ccccc3)C(=O)[C@@H]21 | . | -36 | 14 | . | . | .
O=C(CNC(=O)c1ccccc1F)NCCN1C(=O)S/C(=C\c2ccc3c(c2)OCO3)C1=O | . | -8 | 1 | . | . | 28*
COC(=O)c1cccc(NC(=O)Nc2ccc(Cl)cc2)c1 | 7 | 23 | 11 | -8 | 21* | 1
O=[N+]([O-])c1ccc(N2CCN(C(=S)NC3CCCCC3)CC2)cc1 | 1 | 52* | 10 | -1 | 2 | -1
CC(=O)OCCn1c2nc(=O)[nH]c(=O)c-2nc2cc(C)c(C)cc21 | 88* | 67* | 138* | 1 | 142* | 166*
SMILES | TRPML3 ag | TAAR1 antag | TAAR1 ag | GPR7 antagonist | zfTRPN1 agonist | LANA-H2A inh
N#CCC(=O)Nc1ccc(C(=O)OCC(=O)N(C2CCCCC2)C2CCCCC2)cc1 | . | 10 | 1 | -17 | . | -9
C=CC[C@@H](CC(=O)OC(C)(C)C)C(=O)OC[C@@H]1CCCN1C(=O)[C@@H](CC=C)CC(=O)N[C@@H](CO)Cc1ccccc1 | . | 16 | 2 | . | . | 1
NC(c1csc(Nc2ccc(C(=O)c3ccccc3)cc2)n1)C1CCCCC1 (stereo not given) | . | 41 | 46* | . | . | .
CO/N=C/c1ccc(N2CCN(C(=O)c3ccc(Cl)cc3Cl)CC2)c([N+](=O)[O-])c1 | 6 | 70* | 43* | 27 | 16 | 2
O=C(Nc1ccc(Cl)cc1)Nc1ccc(-c2cnco2)cc1 | . | 43 | 47* | -3 | . | -6
COCCN(CCOC)C(=O)c1c[nH]c2ccc(S(=O)(=O)N(C)c3ccc(F)cc3)cc2c1=O | 0 | 4 | 18 | -15 | 1 | 80*
COc1cc(C(=O)Nc2ccc(NC(=O)C(C)C)nc2)cc(OC)c1OC | . | 9 | 5 | . | . | 15*
COC(=O)c1cc(N/C(N)=N/c2nc(C)cc(C)n2)cc(C(=O)OC)c1 | . | -2 | 1 | . | . | .
Cc1cc(C)c2cc(CN(Cc3ccco3)C(=S)NCC3CCCO3)c(=O)[nH]c2c1 (stereo not given) | 0 | 1 | 8 | 8 | -1 | 20*
O=C(CSc1nnc(SCc2ccccc2)s1)N/N=C/c1c[nH]c2ccccc12 | 0 | 0 | 5 | 2 | 0 | .
O=C(NCc1nc2ccccc2[nH]1)C1=C[C@H](c2ccccc2)C[C@H](OCc2ccc(CO)cc2)O1 | -1 | 26 | 5 | -10 | -2 | -8
COC(=O)N/N=C/c1cn(CCOc2ccc(OC)cc2)c2ccccc12 | . | 50* | 1 | 1 | . | 7
COc1ccc(CCN2C(=O)C(Oc3ccccc3C)C2c2ccc3c(c2)OCO3)cc1OC (stereo not given) | 0 | 55* | 7 | 20 | 0 | 2
CCOC(=O)[C@]12CCCC=C1N(Cc1cccc3ccccc13)C(=O)[C@H](CC(=O)N1CCCCC1)C2 | . | 4 | 3 | . | . | .
O=C(COc1ccc(Br)cc1)NCCNC(=O)c1ccccn1 | . | 14 | 4 | -8 | . | 1
CN(CCCC(=O)NCc1ccco1)S(=O)(=O)c1ccccc1 | 0 | -5 | 12 | 16* | 0 | -5
O=C(C1CC(=O)N(c2ccc(Cl)cc2)C1)N1CCN(Cc2ccc3c(c2)OCO3)CC1 (stereo not given) | . | -7 | -2 | 4 | . | 0
COC(=O)c1cc(NC(=O)CN(c2ccc(OC)cc2)S(=O)(=O)c2ccc(F)cc2)ccc1Cl | 0 | 53* | 7 | -15 | 0 | .
N#CC(C#N)=C1C=CC=CN1/C(=C\c1ccco1)C(=O)c1ccccc1 | 2 | 11 | 10 | 39* | 2 | 2
COC(=O)c1cccc(C(=O)N2CCCC(C(=O)c3ccccc3OC)C2)c1 (stereo not given) | . | -3 | -1 | -1 | . | 3
COc1cccc(CNC(=O)[C@H]2CCCN2C(=O)[C@H]2CCCN2C(=O)c2cccc(Cl)c2)c1 | . | -18 | 1 | . | . | .
CC(C)=CCC(C)(C)/C=N/NC(N)=O | 1 | -31 | 1 | -11 | 3 | -2
